Test: Luciferase/luciferin-expressing antifolate-resistant parasites were used to infect a culture of HepG2 cells that were pre-incubated with compounds. Infected hepatocytes emit light due to the luciferase reaction. Assay results are presented as the percent inhibition of light emission compared to control. […]
Format: functional
Conditions: Plasmodium berghei, sporozoite; for IC50: read-out: LUCIFERASE INFECTION ASSAY - IC50; for IC90: read-out: LUCIFERASE INFECTION ASSAY - IC90
Summary of the method: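 HepG2-A16-CD81EGFP cells (3x10³/well) were seeded 20-26 h before infection, and compound was added 18 h before infection (0.5% DMSO final; library screened at 0.250-39 µM, average 10 µM). Each well received 1x10³ P. berghei GFP-Luc sporozoites from A. stephensi salivary glands, then plates were spun at 330xg for 3 min. After 48 h at 37°C, 5% CO₂, BrightGlo luminescence was read and normalized to 64 DMSO and 64 10 µM atovaquone wells.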

[1] = PBLUC_HILL_SLOPE 1.68, PBLUC_R_SQUARED 0.822
[2] = PBLUC_HILL_SLOPE 1.94, PBLUC_R_SQUARED 0.789
[3] = PBLUC_HILL_SLOPE 1.77, PBLUC_R_SQUARED 0.431

c1ccc(CNc2nc(Nc3ccccc3)nc3ccccc23)cc1
IC50 [1]: 0.476 µM | IC90 [1]: 1.76 µM

N=c1c2ccccc2nnn1-c1cccc(C(F)(F)F)c1
IC50 [2]: 0.796 µM | IC90 [2]: 2.47 µM

Cc1cc(Nc2ccc(Cl)cc2)n2nc(C(F)(F)F)nc2n1
IC50 [3]: 1.54 µM | IC90 [3]: 5.32 µM

Reference: ChEMBL document CHEMBL4229301, “Open-source discovery of chemical leads for next-generation chemoprotective antimalarials” (2018)
